This passage reports outcome and potentiation results from PubChem BioAssay.

Molecules are shown by their SMILES. “And” between values parts separate entries of the source, which are not always exact repeats. Identical values can stand only once. The source made the active and inactive calls.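 The calls were made as follows, unless noted: active = current rise at least 3 SD above the untreated control mean in each of two repeat wells; inactive = the rest.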

Sequence of Potassium voltage-gated channel subfamily KQT member 1 (Homo sapiens) (P51787 whole entry, looked up): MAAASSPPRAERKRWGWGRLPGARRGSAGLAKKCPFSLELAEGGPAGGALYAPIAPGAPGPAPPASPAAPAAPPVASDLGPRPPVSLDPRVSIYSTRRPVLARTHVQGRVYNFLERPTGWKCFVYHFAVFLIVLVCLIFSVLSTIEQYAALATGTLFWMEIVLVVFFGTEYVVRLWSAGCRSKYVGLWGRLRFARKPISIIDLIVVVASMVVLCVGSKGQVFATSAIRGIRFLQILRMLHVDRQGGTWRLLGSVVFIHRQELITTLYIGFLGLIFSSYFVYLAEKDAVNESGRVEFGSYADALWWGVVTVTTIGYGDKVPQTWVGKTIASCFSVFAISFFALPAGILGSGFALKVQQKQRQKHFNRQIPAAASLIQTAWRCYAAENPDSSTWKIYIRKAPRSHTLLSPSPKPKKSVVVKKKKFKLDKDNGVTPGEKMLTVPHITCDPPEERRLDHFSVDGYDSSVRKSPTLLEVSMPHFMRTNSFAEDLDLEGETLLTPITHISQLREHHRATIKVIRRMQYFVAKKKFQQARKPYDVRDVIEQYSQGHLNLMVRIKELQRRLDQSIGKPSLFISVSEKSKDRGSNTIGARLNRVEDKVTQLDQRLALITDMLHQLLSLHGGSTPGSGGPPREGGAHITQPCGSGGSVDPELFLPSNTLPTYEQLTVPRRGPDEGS

The target of the first assay is Potassium voltage-gated channel subfamily KQT member 2 (Rattus norvegicus) (UniProt O88943). As to the kind of experiment: rat KCNQ2 channel potentiation, selectivity assay for KCNQ1 potentiator project, KCNQ2-CHO-K1 cells (AID 493009;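 active = mean duplicate potentiation above the buffer control mean plus 5 SD of buffer wells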;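 also: assay conditions were tuned for KCNQ1 rather than KCNQ2 modulators; signal is max minus min fluorescence divided by baseline after thallium stimulus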). The following applies: FluxOR thallium flux fluorescence, at 10 µM; active compounds read high, scaled: buffer 0, activator control 100.
Sequence of Potassium voltage-gated channel subfamily KQT member 2 (Rattus norvegicus) (O88943 whole entry, looked up): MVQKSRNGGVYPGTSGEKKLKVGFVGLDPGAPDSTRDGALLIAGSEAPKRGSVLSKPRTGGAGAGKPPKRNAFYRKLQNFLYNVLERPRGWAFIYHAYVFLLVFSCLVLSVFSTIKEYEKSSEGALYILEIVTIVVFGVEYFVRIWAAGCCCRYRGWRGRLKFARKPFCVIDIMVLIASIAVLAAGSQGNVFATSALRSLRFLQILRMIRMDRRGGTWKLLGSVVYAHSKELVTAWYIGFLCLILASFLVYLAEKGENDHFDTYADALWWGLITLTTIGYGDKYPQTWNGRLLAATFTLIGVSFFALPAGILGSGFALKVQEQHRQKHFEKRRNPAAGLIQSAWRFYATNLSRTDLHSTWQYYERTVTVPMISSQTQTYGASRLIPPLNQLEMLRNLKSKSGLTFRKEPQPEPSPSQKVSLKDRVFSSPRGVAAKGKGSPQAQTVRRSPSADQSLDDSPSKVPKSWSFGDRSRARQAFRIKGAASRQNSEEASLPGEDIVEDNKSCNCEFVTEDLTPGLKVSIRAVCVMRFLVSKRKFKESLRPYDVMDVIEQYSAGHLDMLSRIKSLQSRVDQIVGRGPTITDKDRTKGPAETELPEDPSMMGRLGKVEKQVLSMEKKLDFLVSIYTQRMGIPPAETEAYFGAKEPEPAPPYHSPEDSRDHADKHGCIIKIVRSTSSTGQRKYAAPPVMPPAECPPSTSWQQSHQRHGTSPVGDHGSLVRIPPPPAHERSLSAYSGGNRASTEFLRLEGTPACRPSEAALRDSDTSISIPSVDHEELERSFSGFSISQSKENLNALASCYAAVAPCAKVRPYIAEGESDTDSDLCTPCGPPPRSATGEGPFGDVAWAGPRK
Regarding `CC(=O)Nc1c2c(nn1-c1ccc(C)cc1)CS(=O)(=O)C2`, the outcome was inactive.
The same measure, in the same setting: in the case of `CN(C)CCNc1ncnc2c1sc1nc(N3CCCC3)c3c(c12)CC(C)(C)OC3` it was “inactive”; in that of `CC(=O)c1c(O)cc(C)n(-c2ccc(F)cc2)c1=O`, “inactive”.
For the molecule `COCCn1c(SCC(=O)NCc2ccc3c(c2)OCO3)nnc1C(C)C`, the result was inactive.
Same read-out and setting: in the case of `CCC(C(=O)OCC(=O)NC(=O)NC(C)(C)C)c1ccccc1` (stereo not given) it was “inactive”; in that of `Cc1nn2c(NCc3ccccn3)cc(C(C)C)nc2c1-c1ccccc1`, “inactive”.
Still for that read-out and setting: in the case of `CCOC(=O)CSc1nc2ccccc2n2c(C)nnc12` it was “inactive”.
With `Cc1cccc(/C=C/C(=O)c2cc(Br)ccc(=O)c2O)c1`, the potentiation is 254% (active).
`N=c1ccn(CC(=O)c2ccc(-c3ccccc3)cc2)cc1`: the outcome was inactive.
Regarding `O=C(NC(=S)Nc1ccccc1)c1cccs1`, the potentiation is 142% (active).
As for `CC(/C=C1\SC(=S)N(NS(=O)(=O)c2ccc(C)cc2)C1=O)=C\c1ccccc1`, the potentiation is 666% (active).
The same measure, in the same setting: in the case of `O=C(COc1ccc(Cl)cc1)NNC(=O)C(=O)NC1CCCCC1` it was 158% (active).
Regarding `COc1ccc(-n2cc(CNC3CCN(C)CC3)c(-c3cccc(F)c3)n2)cc1`, the outcome was inactive.
In the case of `COc1cc(OC)cc(C(=O)NC(=S)N2CCCCCC2)c1`, the potentiation is 198% (active).
For the molecule `Nc1c(C(=O)Nc2ccc(F)cc2)nnn1-c1cccc(C(F)(F)F)c1`, the result was inactive.
Still for that read-out and setting: in the case of `CC(C)(C)n1nnnc1C(c1cc2cc3c(cc2[nH]c1=O)OCCO3)N1CCSCC1` (stereo not given) it was “inactive”.
In the case of `O=C(NNc1nc2c(F)cccc2s1)c1cc(=O)c2ccccc2o1`, the outcome was inactive.
Regarding `CCc1ccc(NC(=O)C(=O)NNC(=O)COc2cccc(OC)c2)cc1`, the potentiation was 251% (active).
Regarding `CCn1c(=S)[nH]c2sc3c(c2c1=O)CCCC3`, the potentiation is 383% (active).
For `COc1ccc(C(=O)CSc2nnc(NC(=O)C3CC(=O)N(c4cccc(OC)c4)C3)s2)cc1` (stereo not given), the result was inactive.
On to `Cc1cccc(C(=O)NNC(=O)C(=O)NC(C)(C)C)c1`, for which the potentiation was 146% (active).
`CN(C(=O)c1ccco1)c1nnc(-c2ccc(F)cc2)s1`: the result was inactive.
Turning to `C=CCNC(=S)Nc1sc2c(c1C(=O)OCC)CC(C)(CC)OC2` (stereo not given), the potentiation was 254% (active).
On to `COC(=O)c1ccccc1NC(=O)Cn1c(=O)n(Cc2ccccc2)c(=O)c2c(C)c(C)sc21`, for which the outcome was inactive.
As for `CCCc1cc2c(-c3ccccc3)cc(=O)oc2cc1OCc1ccc(C(=O)O)o1`, the potentiation is 222% (active).
On to `Cc1ccc2cc(CN(C(=O)c3ccco3)c3ccccc3C)c(=O)[nH]c2c1`, for which the result was inactive.
Still for that read-out and setting: the same measure for `N#C/C(=C/c1cn(-c2ccccc2)nc1-c1cccc(S(=O)(=O)N2CCOCC2)c1)C(=O)NCc1ccco1`: “inactive”.
Take `NC(=NCCCCCCN=C(N)/N=C(\N)Nc1ccc(Cl)cc1)/N=C(\N)Nc1ccc(Cl)cc1`: the potentiation was 183% (active) and 216% (active).
Same read-out and setting: in the case of `NC(=O)c1cccc(N=Cc2cc(Cl)cc(Cl)c2O)c1` it was 154% (active).
The same measure, in the same setting: in the case of `Cc1cc(NC(=O)CSc2nc(C3CC3)nc3sc(C)c(C)c23)no1` it was 172% (active); in that of `O=C(Nc1nc(=O)c2ccccc2s1)c1ccc(F)cc1`, 152% (active).
Still for that read-out and setting: the same measure for `CCOC(=O)Cn1c(=S)[nH]c2c(oc3ccc(Cl)cc32)c1=O`: 218% (active).
With `COc1ccc(CNC(=O)CNC(C)c2ccc(F)cc2)cc1` (stereo not given), the outcome was inactive.
On to `CCOC(=O)C1=NN(C(=O)c2ccc(OC)cc2)C(O)(c2ccc(Cl)cc2)C1` (stereo not given), for which the potentiation was 428% (active).
Take `Fc1cccc(/C=N/NC(=S)Nc2ccccc2Cl)c1`: the potentiation was 158% (active).
Turning to `CCOC(=O)c1sc(NC(=S)NC(=O)c2ccc(OC)cc2)nc1C`, the result was inactive.
With `Cc1ccc(C)c(/C=C/C(=O)c2ccccc(=O)c2O)c1`, the potentiation was 333% (active).
On to `CC1C/C(=C/c2ccncc2)C(=O)/C(=C/c2ccncc2)C1` (stereo not given), for which the outcome was inactive.
Turning to `Oc1c(Cl)cc(Cl)c2cccnc12`, the potentiation was 211% (active).
`Cc1c(N2C(=O)/C(=C\c3ccccc3O)SC2=S)c(=O)n(-c2ccccc2)n1C`: the potentiation is 392% (active).

The target of another assay is Potassium voltage-gated channel subfamily KQT member 1 (Homo sapiens) (UniProt P51787). In words: KCNQ1 channel current potentiators, confirmation, orthogonal assay for KCNQ1 potentiator project, IonWorks patch clamp, KCNQ1-CHO cells (AID 493184). Conditions: automated patch clamp current, at 10 µM; active compounds read high. Summed up:
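Material: KCNQ1-expressing CHO cells; doses: 10 µM final, single point; probe or stimulus: voltage step from -90 mV holding to +40 mV, 2,000 ms; signal: automated voltage clamp, amphotericin B perforated patch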
A general note: In patch-clamp work, channel activity is measured electrically.
Turning to `CC(=O)Nc1c2c(nn1-c1ccc(C)cc1)CS(=O)(=O)C2`, the outcome was inactive.
On the same count and under the same terms, the same measure for `CN(C)CCNc1ncnc2c1sc1nc(N3CCCC3)c3c(c12)CC(C)(C)OC3`: “inactive”; for `CC(=O)c1c(O)cc(C)n(-c2ccc(F)cc2)c1=O`: “inactive”.
Consider `COCCn1c(SCC(=O)NCc2ccc3c(c2)OCO3)nnc1C(C)C`, for which the outcome was inactive.
Same read-out and setting: the same measure for `CCC(C(=O)OCC(=O)NC(=O)NC(C)(C)C)c1ccccc1` (stereo not given): “inactive”.
On the same count and under the same terms, the same measure for `Cc1nn2c(NCc3ccccn3)cc(C(C)C)nc2c1-c1ccccc1`: “inactive”.
Still for that read-out and setting: in the case of `CCOC(=O)CSc1nc2ccccc2n2c(C)nnc12` it was “inactive”; in that of `Cc1cccc(/C=C/C(=O)c2cc(Br)ccc(=O)c2O)c1`, “inactive”.
In the case of `N=c1ccn(CC(=O)c2ccc(-c3ccccc3)cc2)cc1`, the outcome was inactive.
On the same count and under the same terms, in the case of `O=C(NC(=S)Nc1ccccc1)c1cccs1` it was “inactive”; in that of `CC(/C=C1\SC(=S)N(NS(=O)(=O)c2ccc(C)cc2)C1=O)=C\c1ccccc1`, “inactive”; in that of `O=C(COc1ccc(Cl)cc1)NNC(=O)C(=O)NC1CCCCC1`, “inactive”.
On to `COc1ccc(-n2cc(CNC3CCN(C)CC3)c(-c3cccc(F)c3)n2)cc1`, for which the outcome was inactive.
Still for that read-out and setting: the same measure for `COc1cc(OC)cc(C(=O)NC(=S)N2CCCCCC2)c1`: “inactive”.
Still for that read-out and setting: the same measure for `Nc1c(C(=O)Nc2ccc(F)cc2)nnn1-c1cccc(C(F)(F)F)c1`: “inactive”.
Still for that read-out and setting: in the case of `CC(C)(C)n1nnnc1C(c1cc2cc3c(cc2[nH]c1=O)OCCO3)N1CCSCC1` (stereo not given) it was “inactive”; in that of `O=C(NNc1nc2c(F)cccc2s1)c1cc(=O)c2ccccc2o1`, “inactive”.
Turning to `CCc1ccc(NC(=O)C(=O)NNC(=O)COc2cccc(OC)c2)cc1`, the outcome was inactive.
On to `CCn1c(=S)[nH]c2sc3c(c2c1=O)CCCC3`, for which the outcome was inactive.
For `COc1ccc(C(=O)CSc2nnc(NC(=O)C3CC(=O)N(c4cccc(OC)c4)C3)s2)cc1` (stereo not given), the result was inactive.
Take `Cc1cccc(C(=O)NNC(=O)C(=O)NC(C)(C)C)c1`: the outcome was inactive.
The same measure, in the same setting: in the case of `CN(C(=O)c1ccco1)c1nnc(-c2ccc(F)cc2)s1` it was “inactive”; in that of `C=CCNC(=S)Nc1sc2c(c1C(=O)OCC)CC(C)(CC)OC2` (stereo not given), “inactive”.
Regarding `COC(=O)c1ccccc1NC(=O)Cn1c(=O)n(Cc2ccccc2)c(=O)c2c(C)c(C)sc21`, the outcome was inactive.
Same read-out and setting: the same measure for `CCCc1cc2c(-c3ccccc3)cc(=O)oc2cc1OCc1ccc(C(=O)O)o1`: “inactive”; for `Cc1ccc2cc(CN(C(=O)c3ccco3)c3ccccc3C)c(=O)[nH]c2c1`: “inactive”; for `N#C/C(=C/c1cn(-c2ccccc2)nc1-c1cccc(S(=O)(=O)N2CCOCC2)c1)C(=O)NCc1ccco1`: “inactive”.
Same read-out and setting: in the case of `NC(=NCCCCCCN=C(N)/N=C(\N)Nc1ccc(Cl)cc1)/N=C(\N)Nc1ccc(Cl)cc1` it was “inactive”; in that of `NC(=O)c1cccc(N=Cc2cc(Cl)cc(Cl)c2O)c1`, “inactive”.
Regarding `Cc1cc(NC(=O)CSc2nc(C3CC3)nc3sc(C)c(C)c23)no1`, the result was inactive.
The same measure, in the same setting: in the case of `O=C(Nc1nc(=O)c2ccccc2s1)c1ccc(F)cc1` it was “inactive”.
On the same count and under the same terms, in the case of `CCOC(=O)Cn1c(=S)[nH]c2c(oc3ccc(Cl)cc32)c1=O` it was “inactive”; in that of `COc1ccc(CNC(=O)CNC(C)c2ccc(F)cc2)cc1` (stereo not given), “inactive”; in that of `CCOC(=O)C1=NN(C(=O)c2ccc(OC)cc2)C(O)(c2ccc(Cl)cc2)C1` (stereo not given), “inactive”.
As to `Fc1cccc(/C=N/NC(=S)Nc2ccccc2Cl)c1`, the outcome was inactive.
Still for that read-out and setting: the same measure for `CCOC(=O)c1sc(NC(=S)NC(=O)c2ccc(OC)cc2)nc1C`: “inactive”; for `Cc1ccc(C)c(/C=C/C(=O)c2ccccc(=O)c2O)c1`: “inactive”.
Turning to `CC1C/C(=C/c2ccncc2)C(=O)/C(=C/c2ccncc2)C1` (stereo not given), the outcome was inactive.
On the same count and under the same terms, the same measure for `Oc1c(Cl)cc(Cl)c2cccnc12`: “inactive”; for `Cc1c(N2C(=O)/C(=C\c3ccccc3O)SC2=S)c(=O)n(-c2ccccc2)n1C`: “inactive”.
